Results from ChEMBL document CHEMBL4354828, “Discovery of Taniborbactam (VNRX-5133): A Broad-Spectrum Serine- and Metallo-β-lactamase Inhibitor for Carbapenem-Resistant Bacterial Infections” (J Med Chem, 2020).
Values after ≈ are worked out from the molar mass of the structure shown.

Assays:
[1] = Inhibition of bacterial KPC-2 using imipenem as substrate preincubated for 15 mins followed by susbtrate addition and measured after 10 mins by spectrophotometric method; set-up: species or system Bacteria
[2] = Inhibition of bacterial AmpC using nitrocefin as substrate preincubated for 15 mins followed by susbtrate addition and measured after 10 mins by spectrophotometric method; set-up: species or system Bacteria
[3] = Inhibition of bacterial OXA-48 using nitrocefin as substrate preincubated for 15 mins followed by susbtrate addition and measured after 10 mins by spectrophotometric method; set-up: species or system Bacteria
[4] = Inhibition of bacterial VIM-2 using nitrocefin as substrate preincubated for 15 mins followed by susbtrate addition and measured after 10 mins by spectrophotometric method; set-up: species or system Bacteria
Outline: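 Purified β-lactamase inhibition. IC50 values are the average of duplicates unless otherwise indicated.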

Klebsiella pneumoniae [5] = assay: Inhibition of KPC-2 in Klebsiella pneumoniae assessed as meropenem antibacterial activity at 4 ug/ml after 16 to 20 hrs by CLSI-based microbroth dilution method (Rvb >= […] ug/ml)
Klebsiella pneumoniae [6] = assay: Inhibition of OXA-48 in Klebsiella pneumoniae assessed as meropenem antibacterial activity at 4 ug/ml after 16 to 20 hrs by CLSI-based microbroth dilution method (Rvb >= […] ug/ml)
Klebsiella pneumoniae [7] = assay: Inhibition of VIM-4 in Klebsiella pneumoniae assessed as meropenem antibacterial activity at 4 ug/ml after 16 to 20 hrs by CLSI-based microbroth dilution method (Rvb >= […] ug/ml)
[8] = molecular target: Beta-lactamase VIM-2 (Pseudomonas aeruginosa) (UniProt Q9K2N0); assay: Inhibition of VIM-2 in Pseudomonas aeruginosa assessed as meropenem antibacterial activity at 4 ug/ml after 16 to 20 hrs by CLSI-based microbroth dilution method (Rvb >= […] ug/ml)
[9] = test system: Klebsiella pneumoniae ATCC BAA-1705; assay: Inhibition of KPC-2 in Klebsiella pneumoniae ATCC BAA 1705 assessed as piperacillin antibacterial activity at 16 ug/ml after 16 to 20 hrs by CLSI-based microbroth dilution method (Rvb > […] ug/ml)
Klebsiella pneumoniae [10] = assay: Inhibition of VIM-27/CTX-M-15/SHV-11/OXA-1 in Klebsiella pneumoniae CDC-0040 assessed as piperacillin antibacterial activity at 16 ug/ml after 16 to 20 hrs by CLSI-based microbroth dilution method
Escherichia coli [11] = assay: Inhibition of NDM-1/CMY-6/OXA-1 in Escherichia coli CDC-0055 assessed as piperacillin antibacterial activity at 16 ug/ml after 16 to 20 hrs by CLSI-based microbroth dilution method
Outline: (§1)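 MDR β-lactamase-producing Gram-negative clinical isolates. […] MIC was reported as the inhibitor concentration that restores the partner's antibacterial activity.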

Klebsiella pneumoniae [12] = assay: Inhibition of OXA-232/OXA-9/TEM-1A/CTX-M-15/OXA-1 in Klebsiella pneumoniae CDC-0066 assessed as piperacillin antibacterial activity at 16 ug/ml after 16 to 20 hrs by CLSI-based microbroth dilution method (Rvb > […] ug/ml)
Pseudomonas aeruginosa [13] = assay: Inhibition of KPC-2/PDC-42 in Pseudomonas aeruginosa CDC-0356 assessed as piperacillin antibacterial activity at 16 ug/ml after 16 to 20 hrs by CLSI-based microbroth dilution method (Rvb > […] ug/ml)
Klebsiella pneumoniae [14] = assay: Inhibition of KPC-2/SHV12/TEM-1 in Klebsiella pneumoniae CDC-0361 assessed as piperacillin antibacterial activity at 16 ug/ml after 16 to 20 hrs by CLSI-based microbroth dilution method (Rvb > […] ug/ml)
Escherichia coli [15] = assay: Inhibition of NDM in Escherichia coli CDC-0452 assessed as piperacillin antibacterial activity at 16 ug/ml after 16 to 20 hrs by CLSI-based microbroth dilution method (Rvb > […] ug/ml)
[16] = test system: Klebsiella pneumoniae ATCC BAA-1705; assay: Inhibition of KPC-2 in Klebsiella pneumoniae ATCC BAA 1705 assessed as cefepime antibacterial activity at 8 ug/ml after 16 to 20 hrs by CLSI-based microbroth dilution method; outline: as §1
Klebsiella pneumoniae [17] = assay: Inhibition of VIM-27/CTX-M-15/SHV-11/OXA-1 in Klebsiella pneumoniae CDC-0040 assessed as cefepime antibacterial activity at 8 ug/ml after 16 to 20 hrs by CLSI-based microbroth dilution method
Escherichia coli [18] = assay: Inhibition of NDM-1/CMY-6/OXA-1 in Escherichia coli CDC-0055 assessed as cefepime antibacterial activity at 8 ug/ml after 16 to 20 hrs by CLSI-based microbroth dilution method; outline: as §1
Klebsiella pneumoniae [19] = assay: Inhibition of OXA-232/OXA-9/TEM-1A/CTX-M-15/OXA-1 in Klebsiella pneumoniae CDC-0066 assessed as cefepime antibacterial activity at 8 ug/ml after 16 to 20 hrs by CLSI-based microbroth dilution method (Rvb > […] ug/ml)
Pseudomonas aeruginosa [20] = assay: Inhibition of KPC-2/PDC-42 in Pseudomonas aeruginosa CDC-0356 assessed as cefepime antibacterial activity at 8 ug/ml after 16 to 20 hrs by CLSI-based microbroth dilution method (Rvb > […] ug/ml)
Klebsiella pneumoniae [21] = assay: Inhibition of KPC-2/SHV12/TEM-1 in Klebsiella pneumoniae CDC-0361 assessed as cefepime antibacterial activity at 8 ug/ml after 16 to 20 hrs by CLSI-based microbroth dilution method (reference value: […] ug/ml)
Escherichia coli [22] = assay: Inhibition of NDM in Escherichia coli CDC-0452 assessed as cefepime antibacterial activity after 16 to 20 hrs by CLSI-based microbroth dilution method (reference value: […] ug/ml)
[23] = test system: Klebsiella pneumoniae ATCC BAA-1705; assay: Inhibition of KPC-2 in Klebsiella pneumoniae ATCC BAA 1705 assessed as meropenem antibacterial activity at 4 ug/ml after 16 to 20 hrs by CLSI-based microbroth dilution method (reference value: […] ug/ml)
Klebsiella pneumoniae [24] = assay: Inhibition of VIM-27/CTX-M-15/SHV-11/OXA-1 in Klebsiella pneumoniae CDC-0040 assessed as meropenem antibacterial activity at 4 ug/ml after 16 to 20 hrs by CLSI-based microbroth dilution method
Escherichia coli [25] = assay: Inhibition of NDM-1/CMY-6/OXA-1 in Escherichia coli CDC-0055 assessed as meropenem antibacterial activity at 4 ug/ml after 16 to 20 hrs by CLSI-based microbroth dilution method (reference value: […] ug/ml)
Klebsiella pneumoniae [26] = assay: Inhibition of OXA-232/OXA-9/TEM-1A/CTX-M-15/OXA-1 in Klebsiella pneumoniae CDC-0066 assessed as meropenem antibacterial activity at 4 ug/ml after 16 to 20 hrs by CLSI-based microbroth dilution method (reference value: […] ug/ml)
Pseudomonas aeruginosa [27] = assay: Inhibition of KPC-2/PDC-42 in Pseudomonas aeruginosa CDC-0356 assessed as meropenem antibacterial activity at 4 ug/ml after 16 to 20 hrs by CLSI-based microbroth dilution method (reference value: […] ug/ml)
Klebsiella pneumoniae [28] = assay: Inhibition of KPC-2/SHV12/TEM-1 in Klebsiella pneumoniae CDC-0361 assessed as meropenem antibacterial activity at 4 ug/ml after 16 to 20 hrs by CLSI-based microbroth dilution method (reference value: […] ug/ml)
Escherichia coli [29] = assay: Inhibition of NDM in Escherichia coli CDC-0452 assessed as meropenem antibacterial activity at 4 ug/ml after 16 to 20 hrs by CLSI-based microbroth dilution method (reference value: […] ug/ml)
Pseudomonas aeruginosa [30] = assay: Inhibition of VIM in Pseudomonas aeruginosa CDC-0457 assessed as cefepime antibacterial activity at 8 ug/ml after 16 to 20 hrs by CLSI-based microbroth dilution method
Pseudomonas aeruginosa [31] = assay: Inhibition of VIM in Pseudomonas aeruginosa CDC-0457 assessed as meropenem antibacterial activity at 4 ug/ml after 16 to 20 hrs by CLSI-based microbroth dilution method
Pseudomonas aeruginosa [32] = assay: Inhibition of VIM in Pseudomonas aeruginosa CDC-0457 assessed as piperacillin antibacterial activity at 16 ug/ml after 16 to 20 hrs by CLSI-based microbroth dilution method

CS(=O)(=O)NCCN[C@H]1CC[C@H](CC(=O)N[C@H]2Cc3cccc(C(=O)O)c3OB2O)CC1
IC50 [1]: 17 nM
IC50 [2]: 6 nM
IC50 [3]: 499 nM
IC50 [4]: 110 nM
MIC (Klebsiella pneumoniae [5]): 4 µg/mL (≈ 8.56 µM)
MIC (Klebsiella pneumoniae [6]): 8 µg/mL (≈ 17.1 µM)
MIC (Klebsiella pneumoniae [7]): 8 µg/mL (≈ 17.1 µM)
MIC [8]: 16 µg/mL (≈ 34.2 µM)

CC(=O)N[C@H]1Cc2cccc(C(=O)O)c2OB1O
MIC [9]: 2 µg/mL (≈ 8.03 µM)
MIC (Klebsiella pneumoniae [10]): > 16 µg/mL
MIC (Escherichia coli [11]): > 16 µg/mL
MIC (Klebsiella pneumoniae [12]): > 16 µg/mL
MIC (Pseudomonas aeruginosa [13]): 2 µg/mL (≈ 8.03 µM)
MIC (Klebsiella pneumoniae [14]): 2 µg/mL (≈ 8.03 µM)
MIC (Escherichia coli [15]): > 16 µg/mL
MIC [16]: 7.9 ng/mL (≈ 0.0317 µM)
MIC (Klebsiella pneumoniae [17]): > 16 µg/mL
MIC (Escherichia coli [18]): > 16 µg/mL
MIC (Klebsiella pneumoniae [19]): 1 µg/mL (≈ 4.02 µM)
MIC (Pseudomonas aeruginosa [20]): 2 µg/mL (≈ 8.03 µM)
MIC (Klebsiella pneumoniae [21]): 7.9 ng/mL (≈ 0.0317 µM)
MIC (Escherichia coli [22]): 8 µg/mL (≈ 32.1 µM)
MIC [23]: 7.9 ng/mL (≈ 0.0317 µM)
MIC (Klebsiella pneumoniae [24]): > 16 µg/mL
MIC (Escherichia coli [25]): 16 µg/mL (≈ 64.2 µM)
MIC (Klebsiella pneumoniae [26]): 2 µg/mL (≈ 8.03 µM)
MIC (Pseudomonas aeruginosa [27]): 2 µg/mL (≈ 8.03 µM)
MIC (Klebsiella pneumoniae [28]): 7.9 ng/mL (≈ 0.0317 µM)
MIC (Escherichia coli [29]): 8 µg/mL (≈ 32.1 µM)
MIC (Pseudomonas aeruginosa [30]): > 16 µg/mL
MIC (Pseudomonas aeruginosa [31]): > 16 µg/mL
MIC (Pseudomonas aeruginosa [32]): > 16 µg/mL

O=C(O)CN[C@H]1CC[C@H](CC(=O)N[C@H]2Cc3cccc(C(=O)O)c3OB2O)CC1
IC50 [1]: 19 nM
IC50 [2]: 6 nM
IC50 [3]: 3140 nM
IC50 [4]: 2400 nM
MIC (Klebsiella pneumoniae [5]): 4 µg/mL (≈ 9.9 µM)
MIC (Klebsiella pneumoniae [6]): 8 µg/mL (≈ 19.8 µM)
MIC (Klebsiella pneumoniae [7]): 32 µg/mL (≈ 79.2 µM)
MIC [8]: 16 µg/mL (≈ 39.6 µM)

N=C(N)NCCN[C@H]1CC[C@H](CC(=O)N[C@H]2Cc3cccc(C(=O)O)c3OB2O)CC1
IC50 [1]: 27 nM
IC50 [2]: 6 nM
IC50 [3]: 1590 nM
IC50 [4]: 86 nM
MIC (Klebsiella pneumoniae [5]): 1 µg/mL (≈ 2.32 µM)
MIC (Klebsiella pneumoniae [6]): 2 µg/mL (≈ 4.64 µM)
MIC (Klebsiella pneumoniae [7]): 0.06 µg/mL (≈ 0.139 µM)
MIC [8]: 0.5 µg/mL (≈ 1.16 µM)

CNCCN[C@H]1CC[C@H](CC(=O)N[C@H]2Cc3cccc(C(=O)O)c3OB2O)CC1
IC50 [1]: 12 nM
IC50 [2]: 11 nM
IC50 [3]: 579 nM
IC50 [4]: 2 nM
MIC (Klebsiella pneumoniae [5]): 0.5 µg/mL (≈ 1.24 µM)
MIC (Klebsiella pneumoniae [6]): 2 µg/mL (≈ 4.96 µM)
MIC (Klebsiella pneumoniae [7]): 0.5 µg/mL (≈ 1.24 µM)

NC[C@H]1CC[C@H](CC(=O)N[C@H]2Cc3cccc(C(=O)O)c3OB2O)CC1
IC50 [1]: 100 nM
IC50 [2]: 25 nM
IC50 [3]: 1800 nM
IC50 [4]: 1600 nM
MIC (Klebsiella pneumoniae [5]): 1 µg/mL (≈ 2.78 µM)
MIC (Klebsiella pneumoniae [6]): 2 µg/mL (≈ 5.55 µM)
MIC (Klebsiella pneumoniae [7]): 8 µg/mL (≈ 22.2 µM)
MIC [8]: 4 µg/mL (≈ 11.1 µM)

NCCCN[C@H]1CC[C@H](CC(=O)N[C@H]2Cc3cccc(C(=O)O)c3OB2O)CC1
IC50 [1]: 70 nM
IC50 [2]: 5 nM
IC50 [3]: 664 nM
IC50 [4]: 82 nM
MIC (Klebsiella pneumoniae [5]): 0.5 µg/mL (≈ 1.24 µM)
MIC (Klebsiella pneumoniae [6]): 8 µg/mL (≈ 19.8 µM)
MIC (Klebsiella pneumoniae [7]): 4 µg/mL (≈ 9.92 µM)
MIC [8]: 0.25 µg/mL (≈ 0.62 µM)

NCCNc1ccc(CC(=O)N[C@H]2Cc3cccc(C(=O)O)c3OB2O)cc1
IC50 [1]: 22 nM
IC50 [2]: 5 nM
IC50 [3]: 288 nM
IC50 [4]: 491 nM
MIC (Klebsiella pneumoniae [5]): 1 µg/mL (≈ 2.61 µM)
MIC (Klebsiella pneumoniae [6]): 1 µg/mL (≈ 2.61 µM)
MIC (Klebsiella pneumoniae [7]): 8 µg/mL (≈ 20.9 µM)
MIC [8]: 0.5 µg/mL (≈ 1.3 µM)
